# How the values were obtained:
# [1] = tested on: CC(=O)OCC1=C(C(=O)O)N2C(=O)[C@@H](NC(=O)Cc3cccs3)[C@H]2SC1; conditions: Pseudomonas aeruginosa
# [2] = tested on: CCN1CCN(C(=O)N[C@@H](C(=O)N[C@@H]2C(=O)N3[C@@H]2SC(C)(C)[C@@H]3C(=O)O)c2ccccc2)C(=O)C1=O; conditions: Pseudomonas aeruginosa
# [3] = tested on: C[C@@H](O)[C@H]1C(=O)N2C(C(=O)O)=C(S[C@@H]3CN[C@H](C(=O)N(C)C)C3)[C@H](C)[C@H]12; conditions: Pseudomonas aeruginosa
# [4] = tested on: CC1(C)S[C@@H]2[C@H](NC(=O)[C@H](N)c3ccccc3)C(=O)N2[C@H]1C(=O)O; conditions: Pseudomonas aeruginosa
# [5] = tested on: CC(C)(O/N=C(\C(=O)N[C@@H]1C(=O)N2C(C(=O)[O-])=C(C[n+]3ccccc3)CS[C@H]12)c1csc(N)n1)C(=O)O; conditions: Pseudomonas aeruginosa
# [6] = tested on: CO/N=C(\C(=O)N[C@@H]1C(=O)N2C(C(=O)O)=C(COC(C)=O)CS[C@H]12)c1csc(N)n1; conditions: Pseudomonas aeruginosa
# [7] = tested on: CC1(C)S[C@@H]2[C@H](NC(=O)Cc3ccccc3)C(=O)N2[C@H]1C(=O)O; conditions: Pseudomonas aeruginosa
# [8] = tested on: CO/N=C(\C(=O)N[C@@H]1C(=O)N2C(C(=O)O)=C(COC(N)=O)CS[C@H]12)c1ccco1; conditions: Pseudomonas aeruginosa
# [9] = tested on: CC(=O)OCC1=C(C(=O)O)N2C(=O)[C@@H](NC(=O)Cc3cccs3)[C@H]2SC1; conditions: Pseudomonas aeruginosa; remark: listed apart in the source
# [10] = tested on: CCN1CCN(C(=O)N[C@@H](C(=O)N[C@@H]2C(=O)N3[C@@H]2SC(C)(C)[C@@H]3C(=O)O)c2ccccc2)C(=O)C1=O; conditions: Pseudomonas aeruginosa; remark: listed apart in the source
# [11] = tested on: C[C@@H](O)[C@H]1C(=O)N2C(C(=O)O)=C(S[C@@H]3CN[C@H](C(=O)N(C)C)C3)[C@H](C)[C@H]12; conditions: Pseudomonas aeruginosa; remark: listed apart in the source
# [12] = tested on: CC1(C)S[C@@H]2[C@H](NC(=O)[C@H](N)c3ccccc3)C(=O)N2[C@H]1C(=O)O; conditions: Pseudomonas aeruginosa; remark: listed apart in the source
# [13] = tested on: CC(C)(O/N=C(\C(=O)N[C@@H]1C(=O)N2C(C(=O)[O-])=C(C[n+]3ccccc3)CS[C@H]12)c1csc(N)n1)C(=O)O; conditions: Pseudomonas aeruginosa; remark: listed apart in the source
# [14] = tested on: CO/N=C(\C(=O)N[C@@H]1C(=O)N2C(C(=O)O)=C(COC(C)=O)CS[C@H]12)c1csc(N)n1; conditions: Pseudomonas aeruginosa; remark: listed apart in the source
# [15] = tested on: CC1(C)S[C@@H]2[C@H](NC(=O)Cc3ccccc3)C(=O)N2[C@H]1C(=O)O; conditions: Pseudomonas aeruginosa; remark: listed apart in the source
# [16] = tested on: CO/N=C(\C(=O)N[C@@H]1C(=O)N2C(C(=O)O)=C(COC(N)=O)CS[C@H]12)c1ccco1; conditions: Pseudomonas aeruginosa; remark: listed apart in the source
# [17] = tested on: CC(=O)OCC1=C(C(=O)O)N2C(=O)[C@@H](NC(=O)Cc3cccs3)[C@H]2SC1; assay: (§1) Activity of Pseudomonas aeruginosa VIM-1 beta-lactamase
# How it was run: (§2)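 GST-fused VIM-1 lacking signal peptide, purified, dialyzed in 50 mM HEPES pH 7.5 with 50 μM ZnSO4. Beta-lactam hydrolysis followed spectrophotometrically at 25°C in 50 mM HEPES pH 7.5, 50 μM ZnSO4, 20 μg/ml BSA.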
# [18] = tested on: CCN1CCN(C(=O)N[C@@H](C(=O)N[C@@H]2C(=O)N3[C@@H]2SC(C)(C)[C@@H]3C(=O)O)c2ccccc2)C(=O)C1=O; assay: as §1
# How it was run: as §2
# [19] = tested on: C[C@@H](O)[C@H]1C(=O)N2C(C(=O)O)=C(S[C@@H]3CN[C@H](C(=O)N(C)C)C3)[C@H](C)[C@H]12; assay: as §1
# How it was run: as §2
# [20] = tested on: CC1(C)S[C@@H]2[C@H](NC(=O)[C@H](N)c3ccccc3)C(=O)N2[C@H]1C(=O)O; assay: as §1
# How it was run: as §2
# [21] = tested on: CC(C)(O/N=C(\C(=O)N[C@@H]1C(=O)N2C(C(=O)[O-])=C(C[n+]3ccccc3)CS[C@H]12)c1csc(N)n1)C(=O)O; assay: as §1
# How it was run: as §2
# [22] = tested on: CO/N=C(\C(=O)N[C@@H]1C(=O)N2C(C(=O)O)=C(COC(C)=O)CS[C@H]12)c1csc(N)n1; assay: as §1
# How it was run: as §2
# [23] = tested on: CC1(C)S[C@@H]2[C@H](NC(=O)Cc3ccccc3)C(=O)N2[C@H]1C(=O)O; assay: as §1
# How it was run: as §2
# [24] = tested on: CO/N=C(\C(=O)N[C@@H]1C(=O)N2C(C(=O)O)=C(COC(N)=O)CS[C@H]12)c1ccco1; assay: as §1
# How it was run: as §2
# [25] = tested on: CC(=O)OCC1=C(C(=O)O)N2C(=O)[C@@H](NC(=O)Cc3cccs3)[C@H]2SC1; assay: (§3) Ratio of Kcat to Km for Pseudomonas aeruginosa VIM-1 beta-lactamase
# How it was run: as §2
# [26] = tested on: CCN1CCN(C(=O)N[C@@H](C(=O)N[C@@H]2C(=O)N3[C@@H]2SC(C)(C)[C@@H]3C(=O)O)c2ccccc2)C(=O)C1=O; assay: as §3
# How it was run: as §2
# [27] = tested on: C[C@@H](O)[C@H]1C(=O)N2C(C(=O)O)=C(S[C@@H]3CN[C@H](C(=O)N(C)C)C3)[C@H](C)[C@H]12; assay: as §3
# How it was run: as §2
# [28] = tested on: CC1(C)S[C@@H]2[C@H](NC(=O)[C@H](N)c3ccccc3)C(=O)N2[C@H]1C(=O)O; assay: as §3
# How it was run: as §2
# [29] = tested on: CC(C)(O/N=C(\C(=O)N[C@@H]1C(=O)N2C(C(=O)[O-])=C(C[n+]3ccccc3)CS[C@H]12)c1csc(N)n1)C(=O)O; assay: as §3
# How it was run: as §2
# Escherichia coli [30] = assay: Antimicrobial activity against Escherichia coli XL1-Blue harboring pUCP carrying VIM-13 gene by Etest method; assay type: functional
# How it was run: (§4)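 Etest MICs of piperacillin, piperacillin-tazobactam, ceftazidime, cefepime, cefotaxime, aztreonam, imipenem and meropenem, run per manufacturer's recommendations. Strains were E. coli XL1-Blue or P. aeruginosa PAO1 carrying pUCP24-derived plasmids with blaVIM-1 or blaVIM-13 (cloned by EcoRI) inserted in the lacZ-promoter orientation. E. coli transformants were selected on 10 μg/ml gentamicin MacConkey agar; PAO1 electroporants were selected on 50 μg/ml gentamicin LB agar.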
# Pseudomonas aeruginosa [31] = assay: Antimicrobial activity against Pseudomonas aeruginosa PAO1 by Etest method; assay type: functional
# Pseudomonas aeruginosa [32] = assay: Antimicrobial activity against Pseudomonas aeruginosa PAO1 harboring pUCP carrying VIM-1 gene by Etest method in presence of Tazobactam; assay type: functional
# Pseudomonas aeruginosa [33] = assay: Antimicrobial activity against Pseudomonas aeruginosa isolate PA-SL2 harboring blaVIM-13 gene by Etest method in presence of Tazobactam; assay type: functional
# Escherichia coli [34] = assay: Antimicrobial activity against Escherichia coli XL1-Blue harboring pUCP carrying VIM-13 gene by Etest method in presence of Tazobactam; assay type: functional
# How it was run: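 blaVIM-13 was PCR-amplified, passed through pGEM-T, and moved as an EcoRI fragment into pUCP24, with the insert oriented with the lacZ promoter (checked by PCR and sequencing). It was transformed into CaCl2-competent E. coli XL1-Blue and selected on MacConkey agar with 10 μg/ml gentamicin. Piperacillin-tazobactam MIC was read by Etest strip.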
# Escherichia coli [35] = assay: Antimicrobial activity against Escherichia coli XL1-Blue harboring pUCP carrying VIM-1 gene by Etest method; assay type: functional
# How it was run: as §4
# Escherichia coli [36] = assay: Antimicrobial activity against Escherichia coli XL1-Blue harboring pUCP carrying VIM-1 gene by Etest method in presence of Tazobactam; assay type: functional
# How it was run: as §4
# Escherichia coli [37] = assay: Antimicrobial activity against Escherichia coli XL1-Blue by Etest method in presence of Tazobactam; assay type: functional
# Pseudomonas aeruginosa [38] = assay: Antimicrobial activity against Pseudomonas aeruginosa PAO1 harboring pUCP carrying VIM-13 gene by Etest method in presence of Tazobactam; assay type: functional
# Pseudomonas aeruginosa [39] = assay: Antimicrobial activity against Pseudomonas aeruginosa PAO1 harboring pUCP carrying VIM-13 gene by Etest method; assay type: functional
# How it was run: as §4
# Escherichia coli [40] = assay: Antimicrobial activity against Escherichia coli XL1-Blue by Etest method; assay type: functional
# Pseudomonas aeruginosa [41] = assay: Antimicrobial activity against Pseudomonas aeruginosa isolate PA-SD2 harboring blaVIM-1 gene by Etest method in presence of Tazobactam; assay type: functional
# Pseudomonas aeruginosa [42] = assay: Antimicrobial activity against Pseudomonas aeruginosa isolate PA-SL2 harboring blaVIM-13 gene by Etest method; assay type: functional
# Pseudomonas aeruginosa [43] = assay: Antimicrobial activity against Pseudomonas aeruginosa PAO1 by Etest method in presence of Tazobactam; assay type: functional
# How it was run: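 Etest MICs of piperacillin-tazobactam for P. aeruginosa PAO1 electroporated with pUCP24 carrying cloned blaVIM-1 or blaVIM-13, with the insert in lacZ promoter orientation. Transformants were selected on 50 μg/ml gentamicin LB agar. Testing followed the manufacturer's recommendations, with CLSI breakpoints.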
# Pseudomonas aeruginosa [44] = assay: Antimicrobial activity against Pseudomonas aeruginosa PAO1 harboring pUCP carrying VIM-1 gene by Etest method; assay type: functional
# How it was run: as §4
# Pseudomonas aeruginosa [45] = assay: Antimicrobial activity against Pseudomonas aeruginosa isolate PA-SD2 harboring blaVIM-1 gene by Etest method; assay type: functional
compound,measurement,setting,value
Class B carbapenemase VIM-13 (Pseudomonas aeruginosa) (from UniProt Q2HY42),kcat/Km,[1],8.6e+06 M⁻¹ s⁻¹
same,kcat/Km,[2],490000 M⁻¹ s⁻¹
same,kcat/Km,[3],592000 M⁻¹ s⁻¹
same,kcat/Km,[4],340000 M⁻¹ s⁻¹
same,kcat/Km,[5],1.9 M⁻¹ s⁻¹
same,kcat/Km,[6],2.6e+06 M⁻¹ s⁻¹
same,kcat/Km,[7],670000 M⁻¹ s⁻¹
same,kcat/Km,[8],5e+06 M⁻¹ s⁻¹
same,Km,[9],76 µM
same,kcat,[9],656 s⁻¹
same,Km,[10],729 µM
same,kcat,[10],362 s⁻¹
same,Km,[11],15.5 µM
same,kcat,[11],9 s⁻¹
same,Km,[12],197 µM
same,kcat,[12],67 s⁻¹
same,Km,[13],509 µM
same,kcat,[13],10 s⁻¹
same,Km,[14],233 µM
same,kcat,[14],612 s⁻¹
same,Km,[15],1130 µM
same,kcat,[15],757 s⁻¹
same,Km,[16],56 µM
same,kcat,[16],283 s⁻¹
Beta-lactamase VIM-1 (Pseudomonas aeruginosa) (from UniProt Q9XAY4),Km,[17],135 µM
same,kcat,[17],449 s⁻¹
same,Km,[18],1380 µM
same,kcat,[18],374 s⁻¹
same,Km,[19],72 µM
same,kcat,[19],20 s⁻¹
same,Km,[20],1740 µM
same,kcat,[20],307 s⁻¹
same,Km,[21],1130 µM
same,kcat,[21],42 s⁻¹
same,Km,[22],285 µM
same,kcat,[22],204 s⁻¹
same,Km,[23],1300 µM
same,kcat,[23],418 s⁻¹
same,Km,[24],148 µM
same,kcat,[24],239 s⁻¹
same,kcat/Km,[25],3.3e+06 M⁻¹ s⁻¹
same,kcat/Km,[26],270000 M⁻¹ s⁻¹
same,kcat/Km,[27],280000 M⁻¹ s⁻¹
same,kcat/Km,[28],180000 M⁻¹ s⁻¹
same,kcat/Km,[29],3.7 M⁻¹ s⁻¹
CCN1CCN(C(=O)N[C@@H](C(=O)N[C@@H]2C(=O)N3[C@@H]2SC(C)(C)[C@@H]3C(=O)O)c2ccccc2)C(=O)C1=O [PIPERACILLIN],MIC,Escherichia coli [30],8 µg/mL
same,MIC,Pseudomonas aeruginosa [31],3 µg/mL
same,MIC,Pseudomonas aeruginosa [32],48 µg/mL
same,MIC,Pseudomonas aeruginosa [33],> 256 µg/mL
same,MIC,Escherichia coli [34],8 µg/mL
same,MIC,Escherichia coli [35],6 µg/mL
same,MIC,Escherichia coli [36],6 µg/mL
same,MIC,Escherichia coli [37],1 µg/mL
same,MIC,Pseudomonas aeruginosa [38],192 µg/mL
same,MIC,Pseudomonas aeruginosa [39],192 µg/mL
same,MIC,Escherichia coli [40],1.5 µg/mL
same,MIC,Pseudomonas aeruginosa [41],> 256 µg/mL
same,MIC,Pseudomonas aeruginosa [42],> 256 µg/mL
same,MIC,Pseudomonas aeruginosa [43],3 µg/mL
same,MIC,Pseudomonas aeruginosa [44],64 µg/mL
same,MIC,Pseudomonas aeruginosa [45],> 256 µg/mL
